ChEMBL document CHEMBL2311419, “Discovery of coumarin-dihydropyridine hybrids as bone anabolic agents” (J Med Chem, 2013)
The source made the active and inactive calls. The rule behind the calls is not given here.

Columns and labels:
[1] = species on record: Mus musculus; assay: Stimulation of alkaline phosphatase activity in mouse calvarial osteoblasts at 1 pM to 1 uM after 48 hrs by spectrophotometric analysis
Summary of the method: (§1)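 Calvarial osteoblasts were exposed to compounds over 1 pM to 1 µM. ALP activity was read spectrophotometrically as optical density at 405 nm. Results were expressed as % ALP activity, with EC50 and Emax derived from the concentration series.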

[2] = species on record: Mus musculus; assay: Stimulation of alkaline phosphatase activity in mouse calvarial osteoblasts at 1 pM to 1 uM after 48 hrs by spectrophotometric analysis relative to nifedipine
[3] = species on record: Mus musculus; assay: Stimulation of alkaline phosphatase activity in mouse calvarial osteoblasts assessed as concentration required for maximum activity after 48 hrs by spectrophotometric analysis; summary of the method: as §1
[4] = Stimulation of alkaline phosphatase activity in mouse calvarial osteoblasts after 48 hrs by spectrophotometric analysis; summary of the method: as §1
[5] = Cytotoxicity against mouse calvarial osteoblasts assessed as cell viability at 1 pM to 1 uM after 48 hrs by MTT assay; type: cell-based; conditions: calvarial osteoblast
[6] = system: Calvarial osteoblast; assay: Induction of mineralization in mouse calvarial osteoblasts assessed as increase of mineralized nodules formation measuring concentration required for maximum activity after 21 days by alizarin red-S staining based spectrophotometric analysis; type: functional
[7] = system: Calvarial osteoblast; assay: Induction of proliferation of mouse calvarial osteoblasts at 1 pM to 1 uM after 48 hrs; type: functional, cell-based
[8] = system: Calvarial osteoblast; assay: Induction of osteoblastogenesis in mouse calvarial osteoblasts assessed as increase in COL1 expression at 100 pM to 10 nM by Western blotting analysis; type: functional, cell-based
[9] = system: Calvarial osteoblast; assay: Induction of osteoblastogenesis in mouse calvarial osteoblasts assessed as increase in BMP2 expression at 100 pM to 10 nM by Western blotting analysis; type: functional, cell-based
[10] = system: Calvarial osteoblast; assay: Induction of osteoblastogenesis in mouse calvarial osteoblasts assessed as increase in RUNX2 expression at 100 pM to 10 nM by Western blotting analysis; type: functional, cell-based
[11] = system: Calvarial osteoblast; assay: Induction of osteoblastogenesis in mouse calvarial osteoblasts assessed as increase in expression of COL1 gene at 100 pM by qPCR analysis relative to control; type: functional, cell-based
[12] = system: Calvarial osteoblast; assay: Induction of osteoblastogenesis in mouse calvarial osteoblasts assessed as increase in expression of osteocalcin gene at 100 pM by qPCR analysis relative to control; type: functional, cell-based
[13] = system: Calvarial osteoblast; assay: Induction of osteoblastogenesis in mouse calvarial osteoblasts assessed as increase in expression of ALP gene at 100 pM by qPCR analysis relative to control; type: functional, cell-based
[14] = system: Calvarial osteoblast; assay: Induction of osteoblastogenesis in mouse calvarial osteoblasts assessed as increase in expression of BMP2 gene at 100 pM by qPCR analysis relative to control; type: functional, cell-based
[15] = system: Calvarial osteoblast; assay: Induction of osteoblastogenesis in mouse calvarial osteoblasts assessed as increase in expression of RUNX2 gene at 100 pM by qPCR analysis relative to control; type: functional, cell-based
[16] = system: Calvarial osteoblast; assay: Induction of osteoblastogenesis in mouse calvarial osteoblasts assessed as increase in expression of COL1 gene at 100 pM to 10 nM by qPCR analysis relative to control; type: functional
[17] = system: Calvarial osteoblast; assay: Induction of osteoblastogenesis in mouse calvarial osteoblasts assessed as increase in expression of osteocalcin gene at 100 pM to 10 nM by qPCR analysis relative to control; type: functional
[18] = system: Calvarial osteoblast; assay: Induction of osteoblastogenesis in mouse calvarial osteoblasts assessed as increase in expression of ALP gene at 100 pM to 10 nM by qPCR analysis relative to control; type: functional
[19] = system: Calvarial osteoblast; assay: Induction of osteoblastogenesis in mouse calvarial osteoblasts assessed as increase in expression of BMP2 gene at 100 pM to 10 nM by qPCR analysis relative to control; type: functional
[20] = system: Calvarial osteoblast; assay: Induction of osteoblastogenesis in mouse calvarial osteoblasts assessed as increase in expression of RUNX2 gene at 100 pM to 10 nM by qPCR analysis relative to control; type: functional

| SMILES | Activity [1] | Activity [2] | Concentration giving maximum ALP activity [3] [pM] | EC50 [4] [nM] | also measured |
| --- | --- | --- | --- | --- | --- |
| COC(=O)C1=C(C)NC2=C(C(=O)CC(C)(C)C2)C1c1cc(C(C)(C)C)c2oc(=O)c(C(=O)OC)cc2c1 (racemic) | 10% | inactive | 10000 | 1530 |  |
| CCOC(=O)C1=C(C)NC2=C(C(=O)CC(C)(C)C2)C1c1cc(C(C)CC)c2oc(=O)c(C(=O)OCC)cc2c1 (racemic) | 3% | inactive | 100 | 1280 |  |
| CCOC(=O)c1cc2cc(C=O)cc(C(C)(C)C)c2oc1=O | inactive |  |  |  |  |
| CCOC(=O)C1=C(C)NC2=C(C(=O)CC(C)(C)C2)C1c1cc(C(C)CC)c2oc(=O)c(C(=O)OC)cc2c1 (racemic) | 43% | 17% | 1 | 1010 | Activity [5]: Non-toxic; Concentration for maximum mineralization [6]: 100 pM; Activity [7]: Active; Activity [8]: Active; Activity [9]: Active; Activity [10]: Active; Activity [11]: Active; Activity [12]: Active; Activity [13]: Active; Activity [14]: Active; Activity [15]: Active; fold change (FC) [16]: 1.5; fold change (FC) [17]: 1.5; fold change (FC) [18]: 1.5; fold change (FC) [19]: 1.5; fold change (FC) [20]: 1.5 |
| CCOC(=O)c1cc2cc(C3C(C(=O)OC)=C(C)NC(C)=C3C(=O)OC)cc(C(C)(C)C)c2oc1=O | 7% | inactive | 1 | 1040 |  |
| CCC(C)c1cc(C2C(C(=O)OC)=C(C)NC(C)=C2C(=O)OC)cc2cc(C(=O)OC)c(=O)oc12 (centres undefined) | 30% | 12% | 1 | 1190 | Activity [5]: Non-toxic; Concentration for maximum mineralization [6]: 1 pM; Activity [7]: Active; Activity [8]: Active; Activity [9]: Active; Activity [10]: Active; Activity [11]: Active; Activity [12]: Active; Activity [13]: Active; Activity [14]: Active; Activity [15]: Active; fold change (FC) [16]: 1.5; fold change (FC) [17]: 1.5; fold change (FC) [18]: 1.5; fold change (FC) [19]: 1.5; fold change (FC) [20]: 1.5 |
| CCOC(=O)C1=C(C)NC2=C(C(=O)CCC2)C1c1cc(C(C)(C)C)c2oc(=O)c(C(=O)OCC)cc2c1 (racemic) | 13% |  | 1 | 1340 |  |
| CCOC(=O)C1=C(C)NC(C)=C(C(=O)OCC)C1c1cc(C(C)CC)c2oc(=O)c(C(=O)OC)cc2c1 (centres undefined) | 5% | inactive | 100 | 1140 |  |
| CCOC(=O)c1cc2cc(C3C(C(=O)OC)=C(C)NC(C)=C3C(=O)OC)cc(C(C)CC)c2oc1=O (centres undefined) | 20% | inactive | 10000 | 1510 |  |
| CCOC(=O)C1=C(C)NC2=C(C(=O)CC(C)(C)C2)C1c1cc(C(C)(C)C)c2oc(=O)c(C(=O)OCC)cc2c1 (racemic) | 4% | inactive | 10000 | 1560 |  |
| COC(=O)C1=C(C)NC2=C(C(=O)CCC2)C1c1cc(C(C)(C)C)c2oc(=O)c(C(=O)OC)cc2c1 (racemic) | 14% | inactive | 100 | 1340 |  |
| CCOC(=O)c1cc2cc(C3C(C(=O)OC)=C(C)NC4=C3C(=O)CC(C)(C)C4)cc(C(C)CC)c2oc1=O (racemic) | 39% | 16% | 1 | 1190 |  |
| CCC(C)c1cc(C=O)cc2cc(C(=O)OC)c(=O)oc12 (centres undefined) | inactive |  |  |  |  |
| CCOC(=O)c1cc2cc(C3C(C(=O)OC)=C(C)NC4=C3C(=O)CCC4)cc(C(C)(C)C)c2oc1=O (racemic) | 10% | inactive | 1 | 1310 |  |
| CCOC(=O)C1=C(C)NC(C)=C(C(=O)OCC)C1c1cc(C(C)CC)c2oc(=O)c(C(=O)OCC)cc2c1 (centres undefined) | 4% | inactive | 100 | 1230 |  |
| CCOC(=O)c1cc2cc(C3C(C(=O)OC)=C(C)NC4=C3C(=O)CC(C)(C)C4)cc(C(C)(C)C)c2oc1=O (racemic) | 5% |  | 1 | 1090 |  |
| CCC(C)c1cc(C2C(C(=O)OC)=C(C)NC3=C2C(=O)CCC3)cc2cc(C(=O)OC)c(=O)oc12 (racemic) | 4% | inactive | 10000 | 1560 |  |
| CCOC(=O)C1=C(C)NC2=C(C(=O)CCC2)C1c1cc(C(C)(C)C)c2oc(=O)c(C(=O)OC)cc2c1 (racemic) | 4% | inactive | 1 | 1260 |  |
| COC(=O)C1=C(C)NC(C)=C(C(=O)OC)C1c1cc(C(C)(C)C)c2oc(=O)c(C(=O)OC)cc2c1 | inactive |  |  |  |  |
| CCOC(=O)c1cc2cc(C=O)cc(C(C)CC)c2oc1=O (centres undefined) | 6% | inactive | 10000 | 1490 |  |
| COC(=O)c1cc2cc(C=O)cc(C(C)(C)C)c2oc1=O | inactive |  |  |  |  |
| CCOC(=O)c1cc2cc(C3C(C(=O)OC)=C(C)NC4=C3C(=O)CCC4)cc(C(C)CC)c2oc1=O (racemic) | 12% | inactive | 100 | 1230 |  |
| CCOC(=O)C1=C(C)NC2=C(C(=O)CCC2)C1c1cc(C(C)CC)c2oc(=O)c(C(=O)OCC)cc2c1 (racemic) | 35% | 14% | 1 | 1010 |  |
| COC(=O)C1=C(C)NC(C)=C(C(=O)OC)C1c1ccccc1[N+](=O)[O-] [NIFEDIPINE] | 25% |  |  | 1450 | Concentration for maximum mineralization [6]: 10000 pM; Activity [7]: Active |
